The target in data set [1] is T1, Diacylglycerol O-acyltransferase 1 (Mus musculus, UniProt Q9Z2A7).
T1 sequence (Q9Z2A7 whole entry): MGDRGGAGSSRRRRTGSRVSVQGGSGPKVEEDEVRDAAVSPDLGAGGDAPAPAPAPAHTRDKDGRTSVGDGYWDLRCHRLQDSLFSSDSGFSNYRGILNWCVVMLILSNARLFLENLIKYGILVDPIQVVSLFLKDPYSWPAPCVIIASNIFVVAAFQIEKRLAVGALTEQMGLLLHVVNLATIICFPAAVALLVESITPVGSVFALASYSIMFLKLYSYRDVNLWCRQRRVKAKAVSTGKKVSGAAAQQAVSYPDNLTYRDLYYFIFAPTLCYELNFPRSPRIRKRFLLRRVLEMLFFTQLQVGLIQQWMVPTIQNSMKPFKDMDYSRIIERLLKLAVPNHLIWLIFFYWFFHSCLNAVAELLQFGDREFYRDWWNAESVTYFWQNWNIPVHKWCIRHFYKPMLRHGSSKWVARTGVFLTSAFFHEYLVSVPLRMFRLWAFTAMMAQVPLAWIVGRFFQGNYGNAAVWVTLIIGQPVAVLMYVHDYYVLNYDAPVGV
The experiment in a line: Inhibition of mouse DGAT1.

The target of data set [2] is T2, Diacylglycerol O-acyltransferase 1 (Homo sapiens, UniProt O75907).
T2 sequence (O75907 whole entry): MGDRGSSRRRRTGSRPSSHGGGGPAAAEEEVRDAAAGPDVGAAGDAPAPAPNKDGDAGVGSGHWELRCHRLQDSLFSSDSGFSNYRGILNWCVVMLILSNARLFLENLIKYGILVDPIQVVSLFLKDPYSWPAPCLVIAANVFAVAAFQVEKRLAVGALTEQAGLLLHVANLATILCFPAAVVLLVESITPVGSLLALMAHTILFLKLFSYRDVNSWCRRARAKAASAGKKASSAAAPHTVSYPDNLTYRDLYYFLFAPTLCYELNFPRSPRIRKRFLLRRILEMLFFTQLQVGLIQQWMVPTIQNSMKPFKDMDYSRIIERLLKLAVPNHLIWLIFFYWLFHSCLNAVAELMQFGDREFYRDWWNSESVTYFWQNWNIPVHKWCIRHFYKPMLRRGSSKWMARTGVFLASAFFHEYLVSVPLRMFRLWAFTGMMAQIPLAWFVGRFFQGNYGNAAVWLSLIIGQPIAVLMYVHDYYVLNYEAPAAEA
The experiment in a line: Inhibition of human DGAT1.

A further data set has as its system Mus musculus. The experiment in a line: Reduction in triglyceride excursion in mouse at 10 mg/kg, po measured at 18 hrs by lipid tolerance test. The format is functional. The arrangement: scale not given: the % may be the effect or the level left. The method in brief: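 Mouse lipid tolerance test. Oral dose of 10 mg/kg as a suspension in 0.5% methylcellulose; triglyceride reduction read at 18 h.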

A short description of data set [3]: Lipophilicity, log D of the compound by HPLC analysis. The format is physicochemical.
The nature of data set [4]: Volume of distribution at steady state in Sprague-Dawley rat at 1 mg/kg, iv. The class given is ADME, organism-based. The arrangement: dose 1 mg/kg, route intravenous. As to conditions: in vivo, read-out: Vdss. The method in brief:
(§1)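 Sprague–Dawley rats; intravenous dose of 1 mg/kg given as a solution in EtOH/PEG400/water (10:50:40).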

A short description of data set [5]: Tmax in Sprague-Dawley rat at 10 mg/kg, po. The format is ADME, organism-based. Also noted: dose 10 mg/kg, route oral. The settings on record: in vivo. The method in brief:
(§2)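 Sprague–Dawley rats; oral 10 mg/kg given as a solid dispersion formulation, with the iv arm at 1 mg/kg in EtOH/PEG400/water (10:50:40). Plasma exposure measured for the parent and for the epimer metabolite.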

The nature of data set [6]: Half life in rhesus monkey at 1 mg/kg, iv. Also noted: dose 1 mg/kg, route intravenous. As to conditions: in vivo. The format is ADME, organism-based, Macaca mulatta. The method in brief: (§3)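 Rhesus monkeys; iv 1 mg/kg as a solution in EtOH/PEG400/water (10:50:40), and oral 2 mg/kg as a solution in 0.5% methylcellulose. Plasma measured for the parent and the epimer metabolite.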

Data set [7] is described as follows: Cmax in Sprague-Dawley rat at 10 mg/kg, po. As to conditions: in vivo. The class given is ADME, organism-based. Also noted: dose 10 mg/kg, route oral. The method in brief:
as §2

Data set [8] in a line: Half life in Sprague-Dawley rat at 1 mg/kg, iv. The format is ADME, organism-based. Also noted: dose 1 mg/kg, route intravenous. The settings on record: in vivo. A digest of the protocol: as §1
A short description of data set [9]: AUC in Sprague-Dawley rat at 10 mg/kg, po. The format is ADME, organism-based. The arrangement: dose 10 mg/kg, route oral. As to conditions: plasma. The method in brief: as §2
Data set [10] in a line: Cmax in rhesus monkey at 2 mg/kg, po. The class given is ADME, organism-based, Macaca mulatta. The arrangement: dose 2 mg/kg, route oral. The settings on record: in vivo. A digest of the protocol:
as §3

Data set [11] can be described thus: Clearance in Sprague-Dawley rat at 1 mg/kg, iv. The format is ADME, organism-based. The settings on record: in vivo. The arrangement: dose 1 mg/kg, route intravenous. The method in brief:
as §1

Data set [12] in a line: Volume of distribution at steady state in rhesus monkey at 1 mg/kg, iv. The format is ADME, organism-based, Macaca mulatta. The arrangement: dose 1 mg/kg, route intravenous. The settings on record: in vivo, read-out: Vdss. A digest of the protocol: as §3
The test system of another data set is Canis familiaris. The experiment in a line: AUC in beagle dog assessed as trans-4-(5-(5-fluoro-1H-benzo[d]imidazol-2-yl)-2,3'-bipyridin-6'-yloxy)cyclohexanecarboxylic acid at 2 mg/kg, po. The class given is ADME, organism-based, Canis lupus familiaris, Plasma. Also noted: dose 2 mg/kg, route oral. The settings on record: in vivo. The method in brief:
(§4)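 Beagles; iv 0.55 mg/kg as a solution in EtOH/PEG400/water (10:50:40), and oral 2 mg/kg as a solution in 0.5% methylcellulose. Plasma measured for the parent and the epimer metabolite.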

A further data set deals with Rattus norvegicus. Briefly: AUC in Sprague-Dawley rat assessed as trans-4-(5-(5-fluoro-1H-benzo[d]imidazol-2-yl)-2,3'-bipyridin-6'-yloxy)cyclohexanecarboxylic acid at 10 mg/kg, po. The class given is ADME, organism-based, Plasma. Also noted: dose 10 mg/kg, route oral. As to conditions: in vivo. A digest of the protocol: as §2
A short description of data set [13]: Cmax in beagle dog at 2 mg/kg, po. The class given is ADME, organism-based, Canis lupus familiaris. The arrangement: dose 2 mg/kg, route oral. As to conditions: in vivo. A digest of the protocol:
as §4

Data set [14] in a line: Tmax in rhesus monkey at 2 mg/kg, po. The format is ADME, organism-based, Macaca mulatta. As to conditions: in vivo. The arrangement: dose 2 mg/kg, route oral. A digest of the protocol: as §3
Data set [15] is described as follows: AUC in rhesus monkey at 2 mg/kg, po. The format is ADME, organism-based, Macaca mulatta. The arrangement: dose 2 mg/kg, route oral. The settings on record: plasma. A digest of the protocol: as §3
Data set [16] in a line: Bioavailability in beagle dog at 0.55 mg/kg, iv. The class given is ADME, organism-based, Canis lupus familiaris. As to conditions: in vivo. A digest of the protocol:
as §4

Data set [17] can be described thus: Bioavailability in Sprague-Dawley rat at 1 mg/kg, iv. The class given is ADME, organism-based. As to conditions: in vivo. The method in brief: as §1
Another data set has as its system Rhesus monkey. The experiment in a line: AUC in rhesus monkey assessed as trans-4-(5-(5-fluoro-1H-benzo[d]imidazol-2-yl)-2,3'-bipyridin-6'-yloxy)cyclohexanecarboxylic acid at 2 mg/kg, po. The format is ADME, organism-based, Macaca mulatta, Plasma. The arrangement: dose 2 mg/kg, route oral. As to conditions: in vivo. The method in brief: as §3
Data set [18] in a line: Volume of distribution at steady state in beagle dog at 0.55 mg/kg, iv. The format is ADME, organism-based, Canis lupus familiaris. Also noted: dose 0.55 mg/kg, route intravenous. The settings on record: in vivo, read-out: Vdss. The method in brief:
as §4

The nature of data set [19]: Clearance in rhesus monkey at 1 mg/kg, iv. The format is ADME, organism-based, Macaca mulatta. Also noted: dose 1 mg/kg, route intravenous. As to conditions: in vivo. The method in brief:
as §3

Data set [20] is described as follows: Half life in beagle dog at 0.55 mg/kg, iv. The class given is ADME, organism-based, Canis lupus familiaris. Also noted: dose 0.55 mg/kg, route intravenous. As to conditions: in vivo. A digest of the protocol:
as §4

Data set [21] can be described thus: AUC in beagle dog at 2 mg/kg, po. As to conditions: plasma. The arrangement: dose 2 mg/kg, route oral. The format is ADME, organism-based, Canis lupus familiaris. The method in brief: as §4
Data set [22] is described as follows: Tmax in beagle dog at 2 mg/kg, po. The class given is ADME, organism-based, Canis lupus familiaris. Also noted: dose 2 mg/kg, route oral. The settings on record: in vivo. The method in brief: as §4
Data set [23] in a line: Clearance in beagle dog at 0.55 mg/kg, iv. As to conditions: in vivo. The format is ADME, organism-based, Canis lupus familiaris. The arrangement: dose 0.55 mg/kg, route intravenous. The method in brief:
as §4

Data set [24] in a line: Bioavailability in rhesus monkey at 1 mg/kg, iv. The class given is ADME, organism-based, Macaca mulatta. The settings on record: in vivo. A digest of the protocol:
as §3

SMILES strings stand for the structures.

What is called IC50 is the concentration needed to halve the response being measured. What is called logD is lipophilicity at a set pH, counting ionised and neutral species. As a reminder, the Tmax is the time at which the peak concentration occurs. The term half-life denotes the time in which the quantity being followed falls by half. A word on the Cmax: it is the peak of the concentration-time curve. The term AUC denotes the area under the concentration-time curve, a measure of exposure. One may read the clearance as the rate of elimination divided by the concentration. What is called bioavailability is dose-corrected exposure relative to a reference, in per cent.

Consider `CS(=O)(=O)c1ccc2nc(-c3ccc(-c4ccc(O[C@H]5CC[C@H](C(=O)O)CC5)nc4)nc3)[nH]c2c1`, for which the values for the IC50 in data set [1] and in [2] were 727 nM and 137 nM, respectively.

Compound `O=C(O)[C@H]1CC[C@H](Oc2ccc(-c3ccc(-c4nc5cc(Cl)ccc5[nH]4)cn3)cn2)CC1` displayed an Activity with Mus musculus of 83%. Also, the IC50 in data set [1] stood at 4.2 nM; in [2] it was 2 nM. In [3], this compound gave a pH-dependent lipophilicity (logD) of 1.43.

Consider `O=C(O)[C@H]1CC[C@H](Oc2ccc(-c3ccc(-c4nc5cc(C(F)(F)F)ccc5[nH]4)cn3)cn2)CC1`, for which the Activity in the data set on Mus musculus was 84%. For the same compound, the IC50 in [1] is 4.4 nM; in data set [2], 3 nM. In [3], this compound registered a logD of 1.72.

On to `O=C(O)C[C@H]1CC[C@H](c2ccc(-c3ccc(-c4nc5ccc(C(F)(F)F)cc5[nH]4)cn3)cc2)CC1`, for which the IC50 in data set [1] was 2.8 nM; in data set [2], 3.5 nM. Moreover, in data set [3], the logD is 1.97.

As for `CS(=O)(=O)c1ccc2nc(-c3ccc(-c4ccc(O[C@H]5CC[C@@H](C(=O)O)CC5)nc4)nc3)[nH]c2c1`, the IC50 is 358 nM in data set [1] and 101 nM in data set [2].

Consider `N#Cc1ccc2nc(-c3ccc(-c4ccc(O[C@H]5CC[C@@H](C(=O)O)CC5)nc4)nc3)[nH]c2c1`, for which the 50% inhibitory concentration (IC50) in [1] came out at 36 nM; in [2], 3.2 nM.

As for `O=C(O)[C@H]1CC[C@@H](Oc2ccc(-c3ccc(-c4nc5ccc(F)cc5[nH]4)cn3)cn2)CC1`, the Vd in data set [4] was 2.18 L/kg; in data set [12] it was 0.37 L/kg; in data set [18] it was 0.63 L/kg. Also, the time of peak concentration (Tmax) was 2 h in [5], 8 h in data set [14] and 0.25 h in [22]. Besides, the values for the half-life in data set [6], in [8] and in data set [20] were 2 h, 1.69 h and 0.82 h, respectively. Besides, the Cmax was found to be 60 nM in [7], 10 nM in data set [10] and 60 nM in [13]. For the same compound, the AUC is 0.25 µM·h in data set [9]; 0.06 µM·h in the data set on Canis familiaris; 2.47 µM·h in the data set on Rattus norvegicus; 0.2 µM·h in data set [15]; 0.56 µM·h in the data set on Rhesus monkey; 0.05 µM·h in data set [21]. Besides, the results for the IC50 in data set [1] and in data set [2] were 3.4 nM and 2 nM, respectively. Further, the values for the clearance in data set [11], in data set [19] and in data set [23] were 31.8 mL/min/kg, 12.4 mL/min/kg and 32.3 mL/min/kg, respectively. Further, the bioavailability in [16] came to 2%; in data set [17] it was 2%; in [24], 3%. This compound came in with a pH-dependent lipophilicity (logD) in data set [3] of 1.02.

In turn, `O=C(O)[C@H]1CC[C@@H](Oc2ccc(-c3ccc(-c4nc5cc(C(F)(F)F)ccc5[nH]4)cn3)cn2)CC1` showed an Activity with Mus musculus of 84%. In addition, the IC50 was 2.2 nM in [1] and 1.7 nM in data set [2]. The compound also returned a logD in [3] of 1.62.

`COc1ccc2[nH]c(-c3ccc(-c4ccc(O[C@H]5CC[C@@H](C(=O)O)CC5)nc4)nc3)nc2n1`: 11 nM corresponded to half-maximal inhibition in [2] (IC50).

Values taken from ChEMBL document CHEMBL2407079, “Potent DGAT1 Inhibitors in the Benzimidazole Class with a Pyridyl-oxy-cyclohexanecarboxylic Acid Moiety” (ACS Med Chem Lett, 2013).
